In series [1] the test system is P. falciparum 3D7 strain parasites. Description: In vitro P. falciparum growth and proliferation assay. Format: cell-based, Plasmodium falciparum. The note with it: for IC50: read-out: Pf3D7 IC50; for fold reduction in Pf3D7 activity: versus the comparator analogue named in the sentence.
The test system of series [2] is HepG2 cells. The series can be described thus: In vitro cytotoxicity assay. Format: cell-based, human. Conditions: for HepG2/Pf3D7: ratio HepG2 IC50 / Pf3D7 IC50; for IC50: read-out: HepG2 IC50.
Series [3] relates to histone H3K4me3. The series can be described thus: Parasite histone methylation analysis. The note with it: 5-fold IC50, 12 hours, relative to DMSO control. Format: cell-based, P. falciparum 3D7. The gist of the method: (§1)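 3D7 cultures were exposed for 12 h to test compound, chloroquine or DMSO vehicle. Infected blood was saponin-treated (0.15% in PBS) to remove red cells, and freed parasites were lysed by bath sonication in 2% SDS for Western blot. Trimethyl-specific bands were quantified by densitometry, normalized to core histone H3 signal and expressed relative to DMSO-treated parasites.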

Series [4] has as its system histone H3K9me3. Description: Parasite histone methylation analysis. Format: cell-based, P. falciparum 3D7. The note with it: 5-fold IC50, 12 hours, relative to DMSO control. An outline of the steps: as §1
Series [5] deals with HepG2 cells. The note with it: Table 5; ref [21]; cited from earlier work.
Series [6] deals with highly synchronized P. falciparum parasites. The note with it: throughout the intraerythrocytic life cycle; ref [13]; cited from earlier work.
In series [7] the test system is histone H3K4me3. Conditions: ref [13]; cited from earlier work.
The subject of series [8] is histone H3K9me3. The note with it: ref [13]; cited from earlier work.
For series [9] the following is noted: ref [21]; cited from earlier work.
The test system of series [10] is chloroquine-sensitive and chloroquine-resistant parasites. Conditions: ref [13]; cited from earlier work.
For series [11] the following is noted: cited from earlier work.
The conditions of series [12]: cited from earlier work. This is another data set of the same source.
The conditions of series [13]: microsomes, cited from earlier work.
Where [14] appears, read: Plasmodium falciparum, 3D7, 72 h.
The mark [15] stands for this setting: P. falciparum 3D7 strain, three-day SYBR Green I assay.
Setting [16] is: HepG2 cells, three days, CellTiterBlue.

“Also recorded” adds a separate entry of the source. Like-named read-outs stand apart in the source and are kept apart here.

One may read the IC50 as the concentration that gives 50% inhibition.

Regarding `COc1cc2nc(N3CCCN(C)CC3)nc(NC3CCN(Cc4ccccc4)CC3)c2cc1OC` [Compound 1, (1-Benzyl-4-piperidyl)[6,7-dimethoxy-2-(4-methyl-1,4-diazepin-1-yl)-4-quinazolinyl]amine], the IC50 in [1] (setting [14]) is 0.0434 µM. Moreover, in the series on HepG2 cells [2], the HepG2/Pf3D7 amounted to 110.6. Further, the “H3K4me3 levels in treated parasites” value with histone H3K4me3 [3] was “decreased”. Moreover, in the series with histone H3K9me3 [4], the “H3K9me3 levels in treated parasites” value is “decreased”. Besides, in the series with HepG2 cells [5], the HepG2/3D7 is 110.6. Moreover, the killing phenotype entry in series [6] is “fast killing phenotype”. Besides, the “H3K4me3 levels of the parasite” value in the series with histone H3K4me3 [7] is reported as “decrease; also recorded: reduced”. For the same compound, in the series with histone H3K9me3 [8], the “H3K9me3 levels of the parasite” value was “decrease”. The “rat plasma t1/2” value in series [9] was above 4 h. The “potency against chloroquine-sensitive versus chloroquine-resistant parasites” value in [10] is listed as “equally potent”. Besides, the “logD pH 3” value in series [11] (pH 3) is recorded as 0.5. In addition, the “logD pH 7.4” value in series [11] (pH 7.4) is listed as 5. Besides, the “solubility pH 2” value in series [12] (pH 2) was above 100 μg/ml. Moreover, the “solubility pH 6.5” value in series [12] (pH 6.5) is above 100 μg/ml. In series [13], the “rat microsome t1/2” value is 0.883 h. Also, in series [13] (rat), the “in vitro CLint” value is on record as 33 μl/min/mg protein.
As to `COc1cc2nc(N3C=CC=CC=C3)nc(NC3CCN(Cc4ccccc4)CC3)c2cc1OC` [Compound 4, (1-Benzyl-4-piperidyl)[2-(1-azepinyl)-6,7-dimethoxy-4-quinazolinyl]amine], the “Pf3D7 activity (in words)” value in series [1] (P. falciparum 3D7 strain) is on record as “comparable to 1”. For the same compound, the IC50 in [1] (setting [14]) is 0.0291 µM.
Regarding `COc1cc2nc(N3CCN(C)CC3)nc(NC(C)C)c2cc1OC` [Compound 51, (Isopropyl)[6,7-dimethoxy-2-(4-methyl-1-piperazinyl)-4-quinazolinyl]amine], the 50% inhibitory concentration (IC50) in [1] (setting [14]) is above 0.3 µM. Besides, the “fold reduction in Pf3D7 activity” value in [1] was 7-17 fold.
With `COc1cc2nc(N3CCCN(C)CC3)nc(N(C)C3CCN(Cc4ccccc4)CC3)c2cc1OC` [Compound 60, (1-Benzyl-4-piperidyl)-N-methyl[6,7-dimethoxy-2-(4-methyl-1,4-diazepin-1-yl)-4-quinazolinyl]amine], the IC50 in series [1] (setting [15]) turned out to be 0.159 µM; in the series with HepG2 cells [2] (setting [16]) it was 6 µM. In addition, the “fold reduction in Pf3D7 activity” value in series [1] is 10-20 fold. Further, the HepG2/Pf3D7 in the series with HepG2 cells [2] came to 37.9.
Consider `COc1cc2nc(N3CCCCC3)nc(N(C)C3CCN(Cc4ccccc4)CC3)c2cc1OC` [Compound 61, (1-Benzyl-4-piperidyl)-N-methyl(6,7-dimethoxy-2-piperidino-4-quinazolinyl)amine], for which the IC50 stood at 0.495 µM in [1] (setting [14]) and 8.1 µM in the series with HepG2 cells [2] (Homo sapiens, HepG2, 72 h). In addition, the “fold reduction in Pf3D7 activity” value in [1] is recorded as 10-20 fold. Besides, the HepG2/Pf3D7 in the series with HepG2 cells [2] is 16.4.
For `COc1cc2nc(N3C=CC=CC=C3)nc(N(C)C3CCN(Cc4ccccc4)CC3)c2cc1OC` [Compound 62, (1-Benzyl-4-piperidyl)-N-methyl[2-(1-azepinyl)-6,7-dimethoxy-4-quinazolinyl]amine], in that order: 0.4 µM, 5.4 µM, 10-20 fold and 13.6.
Take `COc1cc2nc(N3CCN(c4ccccn4)CC3)nc(N(C)C3CCN(Cc4ccccc4)CC3)c2cc1OC` [Compound 63, (1-Benzyl-4-piperidyl)-N-methyl{6,7-dimethoxy-2-[4-(2-pyridyl)-1-piperazinyl]-4-quinazolinyl}amine]: the IC50 was found to be 0.472 µM in [1] (setting [14]) and 9.6 µM in the series with HepG2 cells [2] (Homo sapiens, HepG2, 72 h). The “fold reduction in Pf3D7 activity” value in series [1] is 10-20 fold. For the same compound, the HepG2/Pf3D7 with HepG2 cells [2] was 20.4.
As to `COc1cc2nc(N3CCCN(C)CC3)nc(OC3CCN(Cc4ccccc4)CC3)c2cc1OC` [Compound 65, 4-(1-Benzyl-4-piperidyloxy)-6,7-dimethoxy-2-(4-methyl-1,4-diazepin-1-yl)quinazoline], the concentration for half-maximal inhibition (IC50) in series [1] (setting [15]) was determined as 1.46 µM; in the series on HepG2 cells [2] (setting [16]) it was 7.9 µM. The HepG2/Pf3D7 in the series on HepG2 cells [2] turned out to be 5.4.
Regarding `COc1cc2nc(N3CCN(c4ccccn4)CC3)nc(OC3CCN(Cc4ccccc4)CC3)c2cc1OC` [Compound 66, 4-(1-Benzyl-4-piperidyloxy)-6,7-dimethoxy-2-[4-(2-pyridyl)-1-piperazinyl]quinazoline], the IC50 in series [1] (setting [14]) came out at 2.06 µM; in the series on HepG2 cells [2] (Homo sapiens, HepG2, 72 h), 15.7 µM. Further, the HepG2/Pf3D7 with HepG2 cells [2] worked out at 7.7.
As to `CN1CCCN(c2nc(NC3CCN(Cc4ccccc4)CC3)c3ccccc3n2)CC1` [Compound 73, (1-Benzyl-4-piperidyl)[2-(4-methyl-1,4-diazepin-1-yl)-4-quinazolinyl]amine], the IC50 in [1] (setting [15]) turned out to be 0.101 µM; in the series with HepG2 cells [2] (setting [16]), 7 µM. For the same compound, the HepG2/Pf3D7 with HepG2 cells [2] was determined as 69.6.
As for `c1ccc(CN2CCC(Nc3nc(N4CCCCC4)nc4ccccc34)CC2)cc1` [Compound 74, (1-Benzyl-4-piperidyl)(2-piperidino-4-quinazolinyl)amine], the IC50 in [1] (setting [14]) amounted to 0.385 µM.
Consider `CCN(CC)CCCC(C)Nc1ccnc2cc(Cl)ccc12` (stereo not drawn) [chloroquine], for which the “H3K4me3 levels in treated parasites” value in the series on histone H3K4me3 [3] is “slight decrease”. The “H3K9me3 levels in treated parasites” value in the series on histone H3K9me3 [4] was “slight increase”.
With “(1-Benzyl-4-piperidyl){6,7-dimethoxy-2-[4-(2-pyridyl)-1-piperazinyl]-4-quinazolinyl}amine [Compound 75]”, the IC50 in series [1] (setting [15]) was found to be 0.354 µM; in the series on HepG2 cells [2] (setting [16]), 5 µM. For the same compound, in the series with HepG2 cells [2], the HepG2/Pf3D7 is given as 14.2.

The record behind these values is publication PMC4177335 (ChemMedChem, 2014).
